Legend:
Conditions in all cases: 81-11963
[1] = tested on: CC(=O)OCC1=C(C(=O)O)N2C(=O)[C@@H](NC(=O)Cc3cccs3)[C@H]2SC1; assay: (§1) Activity of Pseudomonas aeruginosa beta-lactamase VIM-2 by spectrophotometry
Summary of the method: (§2)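 Recombinant enzyme was expressed in E. coli BL21(DE3) from pET-26b and purified from the periplasm to >99%, with concentration taken from A280. Hydrolysis was followed spectrophotometrically at 25°C in 50 mM sodium cacodylate pH 7.0 with 100 μM ZnCl2 and 0.1 mg/ml BSA. Km and kcat came from initial velocity versus substrate concentration. Some Km values were taken as competitive Ki against nitrocefin reporter.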

[2] = tested on: CC(C)(O/N=C(\C(=O)N[C@@H]1C(=O)N2C(C(=O)[O-])=C(C[n+]3ccccc3)CS[C@H]12)c1csc(N)n1)C(=O)O; assay: as §1; summary of the method: as §2
[3] = tested on: CC1(C)S[C@@H]2[C@H](NC(=O)C(C(=O)O)c3ccccc3)C(=O)N2[C@H]1C(=O)O; assay: as §1; summary of the method: as §2
[4] = tested on: CC1(C)S[C@@H]2[C@H](NC(=O)Cc3ccccc3)C(=O)N2[C@H]1C(=O)O; assay: as §1; summary of the method: as §2
[5] = tested on: CC1(C)S[C@@H]2[C@H](NC(=O)[C@H](N)c3ccccc3)C(=O)N2[C@H]1C(=O)O; assay: as §1; summary of the method: as §2
[6] = tested on: CC1(C)S[C@@H]2[C@H](NC(=O)[C@H](NC(=O)N3CCNC3=O)c3ccccc3)C(=O)N2[C@H]1C(=O)O; assay: as §1; summary of the method: as §2
[7] = tested on: CC1(C)[C@H](C(=O)O)N2C(=O)C[C@H]2S1(=O)=O; assay: as §1; summary of the method: as §2
[8] = tested on: CCN1CCN(C(=O)N[C@@H](C(=O)N[C@@H]2C(=O)N3[C@@H]2SC(C)(C)[C@@H]3C(=O)O)c2ccccc2)C(=O)C1=O; assay: as §1; summary of the method: as §2
[9] = tested on: CO/N=C(\C(=O)N[C@@H]1C(=O)N2C(C(=O)O)=C(COC(C)=O)CS[C@H]12)c1csc(N)n1; assay: as §1; summary of the method: as §2
[10] = tested on: CO/N=C(\C(=O)N[C@@H]1C(=O)N2C(C(=O)O)=C(COC(N)=O)CS[C@H]12)c1ccco1; assay: as §1; summary of the method: as §2
[11] = tested on: CO/N=C(\C(=O)N[C@@H]1C(=O)N2C(C(=O)[O-])=C(C[N+]3(C)CCCC3)CS[C@H]12)c1csc(N)n1; assay: as §1; summary of the method: as §2
[12] = tested on: CO[C@@]1(NC(=O)C(C(=O)O)c2ccc(O)cc2)C(=O)N2C(C(=O)O)=C(CSc3nnnn3C)CO[C@@H]21; assay: as §1; summary of the method: as §2
[13] = tested on: CO[C@@]1(NC(=O)Cc2cccs2)C(=O)N2C(C(=O)O)=C(COC(N)=O)CS[C@@H]21; assay: as §1; summary of the method: as §2
[14] = tested on: C[C@@H](O)[C@H]1C(=O)N2C(C(=O)O)=C(S[C@@H]3CN[C@H](C(=O)N(C)C)C3)[C@H](C)[C@H]12; assay: as §1; summary of the method: as §2
[15] = tested on: C[C@@H](O)[C@H]1C(=O)N2C(C(=O)O)=C(S[C@@H]3CN[C@H](C(=O)Nc4cccc(C(=O)O)c4)C3)[C@H](C)[C@H]12; assay: as §1; summary of the method: as §2
[16] = tested on: C[C@H]1[C@H](NC(=O)/C(=N\OC(C)(C)C(=O)O)c2csc(N)n2)C(=O)N1S(=O)(=O)O; assay: as §1; summary of the method: as §2
[17] = tested on: C[C@]1(Cn2ccnn2)[C@H](C(=O)O)N2C(=O)C[C@H]2S1(=O)=O; assay: as §1; summary of the method: as §2
[18] = tested on: Cc1onc(-c2ccccc2Cl)c1C(=O)N[C@@H]1C(=O)N2[C@@H]1SC(C)(C)[C@@H]2C(=O)O; assay: as §1; summary of the method: as §2
[19] = tested on: O=C(Cc1cccs1)N[C@@H]1C(=O)N2C(C(=O)O)=C(/C=C/c3ccc([N+](=O)[O-])cc3[N+](=O)[O-])CS[C@H]12; assay: as §1; summary of the method: as §2
[20] = tested on: O=C(Cc1cccs1)N[C@@H]1C(=O)N2C(C(=O)[O-])=C(C[n+]3ccccc3)CS[C@H]12; assay: as §1; summary of the method: as §2
[21] = tested on: O=C(O)[C@H]1/C(=C/CO)O[C@@H]2CC(=O)N21; assay: as §1; summary of the method: as §2
[22] = tested on: CC(=O)OCC1=C(C(=O)O)N2C(=O)[C@@H](NC(=O)Cc3cccs3)[C@H]2SC1; assay: (§3) Ratio of Kcat to Km for Pseudomonas aeruginosa beta-lactamase VIM-2 by spectrophotometry; summary of the method: as §2
[23] = tested on: CC(C)(O/N=C(\C(=O)N[C@@H]1C(=O)N2C(C(=O)[O-])=C(C[n+]3ccccc3)CS[C@H]12)c1csc(N)n1)C(=O)O; assay: as §3; summary of the method: as §2
[24] = tested on: CC1(C)S[C@@H]2[C@H](NC(=O)C(C(=O)O)c3ccccc3)C(=O)N2[C@H]1C(=O)O; assay: as §3; summary of the method: as §2
[25] = tested on: CC1(C)S[C@@H]2[C@H](NC(=O)Cc3ccccc3)C(=O)N2[C@H]1C(=O)O; assay: as §3; summary of the method: as §2
[26] = tested on: CC1(C)S[C@@H]2[C@H](NC(=O)[C@H](N)c3ccccc3)C(=O)N2[C@H]1C(=O)O; assay: as §3; summary of the method: as §2
[27] = tested on: CC1(C)S[C@@H]2[C@H](NC(=O)[C@H](NC(=O)N3CCNC3=O)c3ccccc3)C(=O)N2[C@H]1C(=O)O; assay: as §3; summary of the method: as §2
[28] = tested on: CC1(C)[C@H](C(=O)O)N2C(=O)C[C@H]2S1(=O)=O; assay: as §3; summary of the method: as §2
[29] = tested on: CCN1CCN(C(=O)N[C@@H](C(=O)N[C@@H]2C(=O)N3[C@@H]2SC(C)(C)[C@@H]3C(=O)O)c2ccccc2)C(=O)C1=O; assay: as §3; summary of the method: as §2
[30] = tested on: CO/N=C(\C(=O)N[C@@H]1C(=O)N2C(C(=O)O)=C(COC(C)=O)CS[C@H]12)c1csc(N)n1; assay: as §3; summary of the method: as §2
[31] = tested on: CO/N=C(\C(=O)N[C@@H]1C(=O)N2C(C(=O)O)=C(COC(N)=O)CS[C@H]12)c1ccco1; assay: as §3; summary of the method: as §2
[32] = tested on: CO/N=C(\C(=O)N[C@@H]1C(=O)N2C(C(=O)[O-])=C(C[N+]3(C)CCCC3)CS[C@H]12)c1csc(N)n1; assay: as §3; summary of the method: as §2
[33] = tested on: CO[C@@]1(NC(=O)C(C(=O)O)c2ccc(O)cc2)C(=O)N2C(C(=O)O)=C(CSc3nnnn3C)CO[C@@H]21; assay: as §3; summary of the method: as §2
[34] = tested on: CO[C@@]1(NC(=O)Cc2cccs2)C(=O)N2C(C(=O)O)=C(COC(N)=O)CS[C@@H]21; assay: as §3; summary of the method: as §2
[35] = tested on: C[C@@H](O)[C@H]1C(=O)N2C(C(=O)O)=C(S[C@@H]3CN[C@H](C(=O)N(C)C)C3)[C@H](C)[C@H]12; assay: as §3; summary of the method: as §2
[36] = tested on: C[C@@H](O)[C@H]1C(=O)N2C(C(=O)O)=C(S[C@@H]3CN[C@H](C(=O)Nc4cccc(C(=O)O)c4)C3)[C@H](C)[C@H]12; assay: as §3; summary of the method: as §2
[37] = tested on: C[C@]1(Cn2ccnn2)[C@H](C(=O)O)N2C(=O)C[C@H]2S1(=O)=O; assay: as §3; summary of the method: as §2
[38] = tested on: Cc1onc(-c2ccccc2Cl)c1C(=O)N[C@@H]1C(=O)N2[C@@H]1SC(C)(C)[C@@H]2C(=O)O; assay: as §3; summary of the method: as §2
[39] = tested on: O=C(Cc1cccs1)N[C@@H]1C(=O)N2C(C(=O)O)=C(/C=C/c3ccc([N+](=O)[O-])cc3[N+](=O)[O-])CS[C@H]12; assay: as §3; summary of the method: as §2
[40] = tested on: O=C(Cc1cccs1)N[C@@H]1C(=O)N2C(C(=O)[O-])=C(C[n+]3ccccc3)CS[C@H]12; assay: as §3; summary of the method: as §2
[41] = tested on: O=C(O)[C@H]1/C(=C/CO)O[C@@H]2CC(=O)N21; assay: as §3; summary of the method: as §2

Beta-lactamase VIM-2 (Pseudomonas aeruginosa) (from UniProt Q9K2N0)
Km [1]: 11 µM
kcat [1]: 130 s⁻¹
Km [2]: 72 µM
kcat [2]: 3.6 s⁻¹
Km [3]: 205 µM
kcat [3]: 185 s⁻¹
Km [4]: 70 µM
kcat [4]: 280 s⁻¹
Km [5]: 90 µM
kcat [5]: 125 s⁻¹
Km [6]: 200 µM
kcat [6]: 200 s⁻¹
Km [7]: 320 µM
kcat [7]: 23 s⁻¹
Km [8]: 125 µM
kcat [8]: 300 s⁻¹
Km [9]: 12 µM
kcat [9]: 70 s⁻¹
Km [10]: 20 µM
kcat [10]: 8 s⁻¹
Km [11]: > 400 µM
kcat [11]: > 40 s⁻¹
Km [12]: 55 µM
kcat [12]: 90 s⁻¹
Km [13]: 13 µM
kcat [13]: 15 s⁻¹
Km [14]: 2 µM
kcat [14]: 5 s⁻¹
Km [15]: 9 µM
kcat [15]: 0.2 s⁻¹
Km [16]: > 1000 µM
kcat [16]: < 0.01 s⁻¹
Km [17]: 875 µM
kcat [17]: 28 s⁻¹
Km [18]: 250 µM
kcat [18]: 350 s⁻¹
Km [19]: 18 µM
kcat [19]: 770 s⁻¹
Km [20]: 50 µM
kcat [20]: 140 s⁻¹
Km [21]: > 5000 µM
kcat [21]: 5.4 s⁻¹
kcat/Km [22]: 1.2e+07 M⁻¹ s⁻¹
kcat/Km [23]: 50000 M⁻¹ s⁻¹
kcat/Km [24]: 900000 M⁻¹ s⁻¹
kcat/Km [25]: 4e+06 M⁻¹ s⁻¹
kcat/Km [26]: 1.4e+06 M⁻¹ s⁻¹
kcat/Km [27]: 1e+06 M⁻¹ s⁻¹
kcat/Km [28]: 72000 M⁻¹ s⁻¹
kcat/Km [29]: 2.4e+06 M⁻¹ s⁻¹
kcat/Km [30]: 5.8e+06 M⁻¹ s⁻¹
kcat/Km [31]: 400000 M⁻¹ s⁻¹
kcat/Km [32]: 100000 M⁻¹ s⁻¹
kcat/Km [33]: 1.6e+06 M⁻¹ s⁻¹
kcat/Km [34]: 1.2e+06 M⁻¹ s⁻¹
kcat/Km [35]: 2.5e+06 M⁻¹ s⁻¹
kcat/Km [36]: 22000 M⁻¹ s⁻¹
kcat/Km [37]: 32000 M⁻¹ s⁻¹
kcat/Km [38]: 1.4e+06 M⁻¹ s⁻¹
kcat/Km [39]: 4.28e+07 M⁻¹ s⁻¹
kcat/Km [40]: 2.8e+06 M⁻¹ s⁻¹
kcat/Km [41]: 1100 M⁻¹ s⁻¹

— ChEMBL document CHEMBL1275486, “Kinetic characterization of VIM-7, a divergent member of the VIM metallo-beta-lactamase family” (Antimicrob Agents Chemother, 2008)
